From ChEMBL document CHEMBL4680156, “Discovery of novel pyrido-pyrrolidine hybrid compounds as alpha-glucosidase inhibitors and alternative agent for control of type 1 diabetes” (Eur J Med Chem, 2020)
The source made the active and inactive calls. The rule behind the calls is not given here.

How the values were obtained:
[1] = Half life in mouse liver microsomes at 1 uM up to 60 mins in presence of NADPH by LC-MS/MS analysis; type: ADME, Microsome
Summary of the method: (§1)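 Liver microsomes (1.0 mg protein/mL) were incubated with compound at 1 μM; reactions were started with 1 mM NADPH. No-NADPH incubations (0 and 60 min) served as stability controls. Reactions were stopped at 0, 5, 15, 30 and 60 min with ice-cold acetonitrile containing internal standard, then centrifuged. Parent loss was tracked by LC-MS/MS.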

Alpha-mannosidase = biological target: T1, Alpha-mannosidase (Canavalia ensiformis, UniProt C0HJB3); experiment: Inhibition of jack bean alpha-mannosidase using […] as substrate incubated for 10 mins by spectrophotometric method
T1 sequence (C0HJB3 whole entry): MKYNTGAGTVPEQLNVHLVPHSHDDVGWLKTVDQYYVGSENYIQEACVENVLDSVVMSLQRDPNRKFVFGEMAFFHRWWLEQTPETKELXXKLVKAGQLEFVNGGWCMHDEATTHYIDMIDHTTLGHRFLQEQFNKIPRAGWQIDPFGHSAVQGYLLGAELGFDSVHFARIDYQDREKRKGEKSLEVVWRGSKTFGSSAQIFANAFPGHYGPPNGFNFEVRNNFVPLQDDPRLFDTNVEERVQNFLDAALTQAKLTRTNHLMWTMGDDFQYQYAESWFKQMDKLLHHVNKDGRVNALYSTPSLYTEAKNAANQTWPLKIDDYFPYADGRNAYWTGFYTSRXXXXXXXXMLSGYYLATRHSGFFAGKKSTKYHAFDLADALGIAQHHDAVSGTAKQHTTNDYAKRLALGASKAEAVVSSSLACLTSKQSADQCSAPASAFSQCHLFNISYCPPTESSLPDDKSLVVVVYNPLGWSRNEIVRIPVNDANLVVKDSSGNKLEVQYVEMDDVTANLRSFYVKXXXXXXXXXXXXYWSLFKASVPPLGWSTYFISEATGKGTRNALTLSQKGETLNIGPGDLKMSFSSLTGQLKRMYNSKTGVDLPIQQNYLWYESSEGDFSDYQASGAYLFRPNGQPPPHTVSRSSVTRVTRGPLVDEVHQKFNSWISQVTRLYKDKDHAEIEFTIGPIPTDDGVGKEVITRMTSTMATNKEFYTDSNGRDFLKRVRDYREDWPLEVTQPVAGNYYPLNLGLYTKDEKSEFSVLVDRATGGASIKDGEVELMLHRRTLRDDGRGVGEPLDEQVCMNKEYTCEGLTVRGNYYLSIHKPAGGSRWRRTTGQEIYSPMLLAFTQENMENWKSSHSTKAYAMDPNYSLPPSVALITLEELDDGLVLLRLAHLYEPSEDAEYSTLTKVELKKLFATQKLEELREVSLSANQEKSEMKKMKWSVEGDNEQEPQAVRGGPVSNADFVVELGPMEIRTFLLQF

Saccharomyces cerevisiae [2] = experiment: Binding affinity to Saccharomyces cerevisiae alpha-glucosidase assessed as protein with beta-sheet structure at 0.64 ug/ml by CD spectroscopic method (reference value: 68%); conditions: dose 0.64 µg/ml
Summary of the method: (§2)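 Compound was added at different concentrations to yeast α-glucosidase (30 U/ml). CD spectra were taken with 3 accumulations (negative bands at 209 and 222 nm). α-Helix and β-sheet content were estimated with secondary-structure estimation software.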

Saccharomyces cerevisiae [3] = experiment: Binding affinity to Saccharomyces cerevisiae alpha-glucosidase assessed as protein with alpha-helical structure at 0.64 ug/ml by CD spectroscopic method (reference value: 5.3%); conditions: dose 0.64 µg/ml; summary of the method: as §2
[4] = Protein binding in rat plasma assessed as unbound fraction at 10 uM after 6 hrs by LC-MS/MS analysis; type: ADME, cell-free
Summary of the method: (§3)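 Equilibrium dialysis: plasma with compound at 10 μM final on one side, 100 mM sodium phosphate pH 7.4 on the other. Equilibrated at 37 ± 1 °C for 6 h with shaking at 500 rpm. Both sides were sampled, proteins precipitated with organic solvent, and supernatants analysed by LC-MS/MS.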

[5] = Protein binding in human plasma assessed as unbound fraction at 10 uM after 6 hrs by LC-MS/MS analysis; type: ADME, cell-free; summary of the method: as §3
[6] = Half life in human liver microsomes at 1 uM up to 60 mins in presence of NADPH by LC-MS/MS analysis; type: ADME, Microsome; summary of the method: as §1
Rattus norvegicus [7] = experiment: Antidiabetic activity against STZ-induced type 1 diabetic Sprague-Dawley rat model assessed as decrease in fasting blood glucose level at 60 mg/kg, po administered once daily for 28 days; type: functional, organism-based; conditions: time 28.0 day
Summary of the method: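 Male Sprague-Dawley rats (250–320 g, 8–10 weeks) were given STZ 70 mg/kg ip once in 0.1 mmol/L citrate buffer, pH 4.5. Rats with random glucose >125 mg/dl at 4 days were counted diabetic. Dosing was 60 mg/kg in 0.5% saline by gavage once daily for 4 weeks, n=6 per group. After a 6 h fast, tail blood glucose was read by glucometer. Data are mean ± SD; 2-way ANOVA.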

[8] = Stability in mouse liver microsomes assessed as CYP450-mediated drug degradation by measuring proportion of compound metabolised at 1 uM up to 60 mins in presence of NADPH by LC-MS/MS analysis; type: ADME; conditions: read-out: Drug degradation; summary of the method: as §1
[9] = Half life in rat liver microsomes at 1 uM up to 60 mins in presence of NADPH by LC-MS/MS analysis; type: ADME, Microsome; summary of the method: as §1
Rattus norvegicus [10] = experiment: Decrease in post prandial glucose level in type 1 diabetic Sprague-Dawley rat model at 60 mg/kg, po administered once daily for 28 days; conditions: time 28.0 day
[11] = Intrinsic clearance in rat liver microsomes at 1 uM up to 60 mins in presence of NADPH by LC-MS/MS analysis; type: ADME, Microsome; conditions: 1 h; summary of the method: as §1
[12] = Drug recovery in rat plasma at 10 uM after 6 hrs by LC-MS/MS analysis; type: ADME, cell-free; conditions: read-out: Drug recovery; summary of the method: as §3
[13] = Stability in rat liver microsomes assessed as CYP450-mediated drug degradation by measuring proportion of compound metabolised at 1 uM up to 60 mins in presence of NADPH by LC-MS/MS analysis; type: ADME; conditions: read-out: Drug degradation; summary of the method: as §1
[14] = biological target: T2, Tissue alpha-L-fucosidase (Bos taurus, UniProt Q2KIM0); experiment: Inhibition of bovine kidney alpha-fucosidase using […] as substrate incubated for 10 mins by spectrophotometric method
T2 sequence (Q2KIM0 whole entry): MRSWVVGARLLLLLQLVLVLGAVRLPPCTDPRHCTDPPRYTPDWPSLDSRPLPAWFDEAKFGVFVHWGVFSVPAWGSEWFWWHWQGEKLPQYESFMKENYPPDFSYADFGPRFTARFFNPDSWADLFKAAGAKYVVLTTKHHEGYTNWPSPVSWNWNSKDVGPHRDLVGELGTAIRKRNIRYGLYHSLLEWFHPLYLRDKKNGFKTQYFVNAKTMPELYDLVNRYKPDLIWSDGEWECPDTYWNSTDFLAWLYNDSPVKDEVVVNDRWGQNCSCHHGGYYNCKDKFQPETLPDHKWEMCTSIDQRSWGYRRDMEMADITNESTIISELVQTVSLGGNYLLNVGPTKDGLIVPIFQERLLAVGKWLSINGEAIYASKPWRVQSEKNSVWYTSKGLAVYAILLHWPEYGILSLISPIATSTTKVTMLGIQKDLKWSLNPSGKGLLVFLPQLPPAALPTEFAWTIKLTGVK

- half-life at 1 µM [1]: 9 min
- IC50 (Alpha-mannosidase): 41.2 µM
- Activity (Saccharomyces cerevisiae [2]): 58.9%
- Activity (Saccharomyces cerevisiae [3]): 6.6%
- fraction unbound at 6 h, 10 µM [4]: 0.0156
- fraction unbound at 6 h, 10 µM [5]: 0.107
- half-life at 1 µM [6]: 13 min
- metabolised at 1 h, 1 µM [8]: 99%
- half-life at 1 µM [9]: 15 min
- CLint [11]: 54.4 µL/min/mg
- remaining at 6 h, 10 µM [12]: 1.95%
- metabolised at 1 h, 1 µM [13]: 95.2%
- IC50 [14]: 30.4 µM
Structure (SMILES): CCOC(=O)c1ccc(-n2c(/C=C3\OC(=O)c4c3cc(C)[nH]c4=O)ccc2CO)cc1
- Activity (Rattus norvegicus [7]): Active
- inhibition (Rattus norvegicus [10]): inactive
